Experimental data reported in ChEMBL document CHEMBL4330168, “Monomeric and Dimeric Cytotoxic Guaianolide-Type Sesquiterpenoids from the Aerial Parts of Chrysanthemum indicum” (J Nat Prod, 2019).

Legend:
HONE1 cell line [1] = assay: Cell cycle arrest in human HONE1 cells assessed as accumulation at G0/G1 phase at 10 uM after 48 hrs by propidium iodide staining based flow cytometry (reference value: 55%); format: functional
CNE = assay: Cytotoxicity against human CNE1 cells after 48 hrs by MTT assay; format: functional, cell-based
Method in brief: (§1)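 Growth inhibition in nasopharyngeal carcinoma lines (CNE1, CNE2, HONE-1, SUNE-1) and HT-29 colon cells. IC50 values are the mean ± SD of three experiments, with cisplatin as positive control.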

HONE1 cell line [2] = assay: Induction of apoptosis in human HONE1 cells assessed as live cells at 3 uM after 48 hrs by Annexin V-FITC/propidium iodide staining based flow cytometry (reference value: 96.16%); format: functional
HONE1 cell line [3] = assay: Induction of apoptosis in human HONE1 cells assessed as early apoptotic cells at 10 uM after 48 hrs by Annexin V-FITC/propidium iodide staining based flow cytometry (reference value: 3.24%); format: functional
HONE1 cell line [4] = assay: Cell cycle arrest in human HONE1 cells assessed as accumulation at S phase at 3 uM after 48 hrs by propidium iodide staining based flow cytometry (reference value: 44.7%); format: functional
HONE1 cell line [5] = assay: Cell cycle arrest in human HONE1 cells assessed as accumulation at S phase at 10 uM after 48 hrs by propidium iodide staining based flow cytometry (reference value: 44.7%); format: functional
HONE1 cell line [6] = assay: Cell cycle arrest in human HONE1 cells assessed as accumulation at S phase at 20 uM after 48 hrs by propidium iodide staining based flow cytometry (reference value: 44.7%); format: functional
HONE1 cell line [7] = assay: Cell cycle arrest in human HONE1 cells assessed as accumulation at G2/M phase at 10 uM after 48 hrs by propidium iodide staining based flow cytometry (reference value: 0.3%); format: functional
HONE1 cell line [8] = assay: Induction of apoptosis in human HONE1 cells assessed as necrotic cells at 1 uM after 48 hrs by Annexin V-FITC/propidium iodide staining based flow cytometry (reference value: 0.23%); format: functional
HONE1 cell line [9] = assay: Induction of apoptosis in human HONE1 cells assessed as live cells at 10 uM after 48 hrs by Annexin V-FITC/propidium iodide staining based flow cytometry (reference value: 96.16%); format: functional
HONE1 cell line [10] = assay: Induction of apoptosis in human HONE1 cells assessed as live cells at 20 uM after 48 hrs by Annexin V-FITC/propidium iodide staining based flow cytometry (reference value: 96.16%); format: functional
HONE1 cell line [11] = assay: Induction of apoptosis in human HONE1 cells assessed as early apoptotic cells at 20 uM after 48 hrs by Annexin V-FITC/propidium iodide staining based flow cytometry (reference value: 3.24%); format: functional
HONE1 cell line [12] = assay: Induction of apoptosis in human HONE1 cells assessed as early apoptotic cells at 1 uM after 48 hrs by Annexin V-FITC/propidium iodide staining based flow cytometry (reference value: 3.24%); format: functional
HONE1 cell line [13] = assay: Cell cycle arrest in human HONE1 cells assessed as accumulation at G0/G1 phase at 3 uM after 48 hrs by propidium iodide staining based flow cytometry (reference value: 55%); format: functional
HONE1 cell line [14] = assay: Induction of apoptosis in human HONE1 cells assessed as late apoptotic cells at 20 uM after 48 hrs by Annexin V-FITC/propidium iodide staining based flow cytometry (reference value: 0.37%); format: functional
HONE1 cell line [15] = assay: Induction of apoptosis in human HONE1 cells assessed as late apoptotic cells at 10 uM after 48 hrs by Annexin V-FITC/propidium iodide staining based flow cytometry (reference value: 0.37%); format: functional
HONE1 cell line [16] = assay: Cell cycle arrest in human HONE1 cells assessed as accumulation at G0/G1 phase at 5 uM after 48 hrs by propidium iodide staining based flow cytometry (reference value: 55%); format: functional
HONE1 cell line [17] = assay: Induction of apoptosis in human HONE1 cells assessed as necrotic cells at 3 uM after 48 hrs by Annexin V-FITC/propidium iodide staining based flow cytometry (reference value: 0.23%); format: functional
HONE1 cell line [18] = assay: Induction of apoptosis in human HONE1 cells assessed as necrotic cells at 10 uM after 48 hrs by Annexin V-FITC/propidium iodide staining based flow cytometry (reference value: 0.23%); format: functional
HONE1 cell line [19] = assay: Induction of apoptosis in human HONE1 cells assessed as early apoptotic cells at 3 uM after 48 hrs by Annexin V-FITC/propidium iodide staining based flow cytometry (reference value: 3.24%); format: functional
HONE1 cell line [20] = assay: Induction of apoptosis in human HONE1 cells assessed as early apoptotic cells at 5 uM after 48 hrs by Annexin V-FITC/propidium iodide staining based flow cytometry (reference value: 3.24%); format: functional
HONE1 cell line [21] = assay: Induction of apoptosis in human HONE1 cells assessed as necrotic cells at 5 uM after 48 hrs by Annexin V-FITC/propidium iodide staining based flow cytometry (reference value: 0.23%); format: functional
HT-29 = assay: Cytotoxicity against human HT-29 cells after 48 hrs by MTT assay; format: functional, cell-based; details: HT-29, 48 h; method in brief: as §1
HONE1 cell line [22] = assay: Induction of apoptosis in human HONE1 cells assessed as late apoptotic cells at 1 uM after 48 hrs by Annexin V-FITC/propidium iodide staining based flow cytometry (reference value: 0.37%); format: functional
HONE1 cell line [23] = assay: Induction of apoptosis in human HONE1 cells assessed as late apoptotic cells at 5 uM after 48 hrs by Annexin V-FITC/propidium iodide staining based flow cytometry (reference value: 0.37%); format: functional
HONE1 cell line [24] = assay: Induction of apoptosis in human HONE1 cells assessed as live cells at 1 uM after 48 hrs by Annexin V-FITC/propidium iodide staining based flow cytometry (reference value: 96.16%); format: functional
HONE1 cell line [25] = assay: Cell cycle arrest in human HONE1 cells assessed as accumulation at G2/M phase at 3 uM after 48 hrs by propidium iodide staining based flow cytometry (reference value: 0.3%); format: functional
HONE1 cell line [26] = assay: Cell cycle arrest in human HONE1 cells assessed as accumulation at G2/M phase at 20 uM after 48 hrs by propidium iodide staining based flow cytometry (reference value: 0.3%); format: functional
CNE-2 = assay: Cytotoxicity against human CNE2 cells after 48 hrs by MTT assay; format: functional, cell-based; details: CNE-2, 48 h; method in brief: as §1
HONE1 cell line [27] = assay: Cell cycle arrest in human HONE1 cells assessed as accumulation at G0/G1 phase at 20 uM after 48 hrs by propidium iodide staining based flow cytometry (reference value: 55%); format: functional
HONE1 cell line [28] = assay: Induction of apoptosis in human HONE1 cells assessed as late apoptotic cells at 3 uM after 48 hrs by Annexin V-FITC/propidium iodide staining based flow cytometry (reference value: 0.37%); format: functional
SUNE1 = assay: Cytotoxicity against human SUNE1 cells after 48 hrs by MTT assay; format: functional, cell-based; details: SUNE1, 48 h; method in brief: as §1
HONE1 cell line [29] = assay: Induction of apoptosis in human HONE1 cells assessed as necrotic cells at 20 uM after 48 hrs by Annexin V-FITC/propidium iodide staining based flow cytometry (reference value: 0.23%); format: functional
HONE1 cell line [30] = assay: Cytotoxicity against human HONE1 cells after 48 hrs by MTT assay; format: functional, cell-based; details: HONE1, 48 h; method in brief: as §1
HONE1 cell line [31] = assay: Cell cycle arrest in human HONE1 cells assessed as accumulation at S phase at 5 uM after 48 hrs by propidium iodide staining based flow cytometry (reference value: 44.7%); format: functional
HONE1 cell line [32] = assay: Cell cycle arrest in human HONE1 cells assessed as accumulation at G2/M phase at 5 uM after 48 hrs by propidium iodide staining based flow cytometry (reference value: 0.3%); format: functional
HONE1 cell line [33] = assay: Induction of apoptosis in human HONE1 cells assessed as live cells at 5 uM after 48 hrs by Annexin V-FITC/propidium iodide staining based flow cytometry (reference value: 96.16%); format: functional

SMILES: C=C1C(=O)O[C@H]2[C@H]1[C@@H](OC(=O)/C(C)=C/C)C[C@@](C)(O)[C@]13C=C[C@](C)([C@H]21)[C@]1(C3)C(=O)O[C@@H]2[C@H]3C(C)=CC[C@H]3[C@](C)(O)C[C@H](OC(=O)/C(C)=C/C)[C@H]21
- Activity (HONE1 cell line [1]): 40.89%
- IC50 (CNE): 4.6 µM
- Activity (HONE1 cell line [2]): 96.38%
- Activity (HONE1 cell line [3]): 10.54%
- Activity (HONE1 cell line [4]): 49.32%
- Activity (HONE1 cell line [5]): 42.59%
- Activity (HONE1 cell line [6]): 47.77%
- Activity (HONE1 cell line [7]): 16.52%
- Activity (HONE1 cell line [8]): 0.21%
- Activity (HONE1 cell line [9]): 65.22%
- Activity (HONE1 cell line [10]): 56.74%
- Activity (HONE1 cell line [11]): 9.33%
- Activity (HONE1 cell line [12]): 2.2%
- Activity (HONE1 cell line [13]): 44.75%
- Activity (HONE1 cell line [14]): 27.85%
- Activity (HONE1 cell line [15]): 23.45%
- Activity (HONE1 cell line [16]): 50.22%
- Activity (HONE1 cell line [17]): 0.16%
- Activity (HONE1 cell line [18]): 0.79%
- Activity (HONE1 cell line [19]): 3.01%
- Activity (HONE1 cell line [20]): 15%
- Activity (HONE1 cell line [21]): 0.53%
- IC50 (HT-29): 9.6 µM
- Activity (HONE1 cell line [22]): 1.14%
- Activity (HONE1 cell line [23]): 2.61%
- Activity (HONE1 cell line [24]): 96.45%
- Activity (HONE1 cell line [25]): 5.93%
- Activity (HONE1 cell line [26]): 38.22%
- IC50 (CNE-2): 6 µM
- Activity (HONE1 cell line [27]): 14.01%
- Activity (HONE1 cell line [28]): 0.45%
- IC50 (SUNE1): 4.3 µM
- Activity (HONE1 cell line [29]): 6.08%
- IC50 (HONE1 cell line [30]): 3.5 µM
- Activity (HONE1 cell line [31]): 42.25%
- Activity (HONE1 cell line [32]): 7.52%
- Activity (HONE1 cell line [33]): 81.86%
